In ChEMBL document CHEMBL6087468, “TKK130 is a 3-Hydroxy-Propanamidine (HPA) with Potent Antimalarial In Vivo Activity and a High Barrier to Resistance” (J Med Chem, 2025):
The source made the active and inactive calls. No cut-off for these calls is given here.

How the values were obtained:
[1] = Plasma stability at 37 °C measured as remaining drug at 24 hrs sampled in triplicate (concentration 25 ng/mL 2 (TKK130)); format: ADME, cell-free; settings: human, at 25 ng/mL, read-out: Stability
Procedure, shortened: (§1)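 Fresh EDTA human plasma warmed to 37 °C, spiked to 25 ng/mL (0.5% methanol final), split into three fractions, shaken at 37 °C. Samples at 0, 2, 4, 6, 24, 48 h precipitated with ice-cold acetonitrile containing internal standard; LC–MS/MS. Recovery = analyte/IS area ratio relative to 0 h; triplicate.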

Plasmodium falciparum [2] = test: Ex vivo antimalarial activity against Plasmodium falciparum clinical isolates; format: functional, organism-based
Plasmodium falciparum [3] = test: Induction of resistance development in Plasmodium falciparum Dd2 Pol delta at 2 x 10^9 initial inoculum per flask at 9 nM measured 60 days of recovery time by single-step selection assay; format: functional, organism-based; settings: time 60.0 day
[4] = Chemical stability of the compound in aqueous buffer at pH 7.4; format: physicochemical
Procedure, shortened: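 Stability tested in aqueous phosphate buffer, pH 7.4, at room temperature over 24 h, n = 3.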

[5] = Metabolic stability in human liver microsomes assessed as intrinsic clearance at 50 ug/ml measured up to 60 mins; format: ADME, Microsome; settings: microsomes, 1 h, dose 50 µg/ml
Procedure, shortened: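 Pooled human liver microsomes (150 donors) in 0.1 M potassium phosphate buffer pH 7.4, cosolvent method, analyte at 1 μM final; reactions stopped with ice-cold acetonitrile at 0, 15, 30, 45, 60 min; LC–MS/MS. Clint from ke (negative slope of ln peak-area ratio vs time) via t1/2 = ln2/ke; triplicate; no-cofactor negative control and blank run.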

[6] = Cytotoxicity against human HepG2 cells assessed as cell viability measured after 24 hrs by neutral red assay; format: toxicity, cell-based
[7] = Plasma stability at 37 °C measured as remaining drug at 4 hrs sampled in triplicate (concentration 25 ng/mL 2 (TKK130)); format: ADME, cell-free; settings: human, at 25 ng/mL, read-out: Stability; procedure, shortened: as §1
[8] = AUC (0 to t) in mouse infected with Plasmodium berghei at 30 mg/kg, po; format: ADME, organism-based; settings: in vivo
Procedure, shortened: (§2)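 Single oral dose to P. berghei-infected mice, 2 mice per dose group. Blood sampled at 1, 4 and 24 h post-dose as dried blood spots, plus a blank "0 h" reading. Spots diluted 1:5 (3, 10 mg/kg) or 1:10 (30 mg/kg), then quantified by LC–MS/MS against a whole-blood calibration of 1.56–800 ng/mL with QCs at three levels.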

Plasmodium berghei [9] = test: In vivo antiplasmodial activity against Plasmodium berghei infected mouse model assessed as curation rate at 50 mg/kg, po treated 4 times measured at 96 hrs post infection by fluorescence-activated cell sorting (FACS) analysis; format: functional
Plasmodium falciparum [10] = test: Antimalarial activity against Plasmodium falciparum Dd2 MMV183 harboring PfACoAS-mutant infected in human erythrocytes assessed as inhibition of parasite growth measured after 72 hrs incubation by [3H]hypoxanthine incorporation assay; format: functional, organism-based; settings: Dd2 MMV183, Erythrocyte
Procedure, shortened: (§3)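 Dd2 parent line, and mutants made from it by gene editing or drug selection. Growth inhibition measured by the 72 h [3H]hypoxanthine incorporation assay at Swiss TPH. Values are means of 2 independent biological replicates.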

[11] = Microsomal binding in human liver microsomes assessed as unbound fraction […] by Equilibrium dialysis; format: ADME, Microsome
Procedure, shortened: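 Equilibrium dialysis across 6 kDa regenerated cellulose membrane: donor 1 μM analyte in 0.5 mg/mL pooled HLMs in 0.1 M potassium phosphate buffer, acceptor 0.9% saline, 24 h at 37 °C. Donor diluted 1:20 in 4% BSA, acetonitrile precipitation, LC–MS/MS against matrix calibration curves; fraction bound from volume-corrected equation, unbound = 1 − bound; triplicate.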

Hemozoin = test: Inhibition of beta-hematin formation assessed as formation of bis-pyridyl heme complex incubated for 4 to 5 hrs by Nonidet-40 based plate reader assay
[12] = Cytotoxicity against human HeLa cells assessed as cell viability measured after 24 hrs by neutral red assay; format: toxicity, cell-based
Plasmodium knowlesi = test: Antiplasmodial activity against Plasmodium Knowlesi inhibition of parasite growth measured after 48 hrs incubation by Sybr-green assay; format: functional, organism-based
[13] = Unbound drug concentration in plasma (unknown origin) at 25 ng/ml measured after 24 hrs by dilution method; format: ADME, cell-free
Procedure, shortened: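 Equilibrium dialysis with donor plasma diluted 1:10 or 1:20 in 0.9% saline, spiked at 25 ng/mL, against 0.9% saline acceptor for 24 h at 37 °C. Concentrations by LC–MS/MS against diluted-plasma calibration curves; unbound fraction (acceptor/donor) back-calculated to undiluted plasma; triplicate; itraconazole reference.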

Plasmodium berghei [14] = test: In vivo antiplasmodial activity against Plasmodium berghei infected mouse model assessed as curation rate at 10 mg/kg, po treated 4 times measured at 96 hrs post infection by fluorescence-activated cell sorting (FACS) analysis; format: functional
[15] = Tmax in mouse infected with Plasmodium berghei at 30 mg/kg, po; format: ADME, organism-based; settings: in vivo
Procedure, shortened: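 Infected mice (n = 2 per dose) given a single oral dose of 3, 10 or 30 mg/kg; blood sampled as dried blood spots at 1, 4 and 24 h post-dose, diluted before LC–MS analysis against whole-blood dried-spot calibration (1.56–800 ng/mL) with QCs; tmax from concentration–time profiles.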

Plasmodium falciparum [16] = test: Antimalarial activity against Plasmodium falciparum Dd2 ELQ300 harboring PfcytB-mutant infected in human erythrocytes assessed as inhibition of parasite growth measured after 72 hrs incubation by [3H]hypoxanthine incorporation assay; format: functional, organism-based; settings: Dd2 ELQ300, Erythrocyte; procedure, shortened: as §3
Plasmodium falciparum [17] = test: Antimalarial activity against chloroquine, sulfadoxine, and pyrimethamine-resistant Plasmodium falciparum Dd2 infected in erythrocyte assessed as reduction in number of viable parasites at 10 times IC50 concentration treated for 24 hrs followed by allowed to recover in drug-free medium for 28 days by HRP2-ELISA analysis; format: functional, organism-based
Plasmodium berghei [18] = test: In vivo antiplasmodial activity against Plasmodium berghei infected mouse model assessed as mean survival time at 10 mg/kg, po treated 4 times measured at 96 hrs post infection by fluorescence-activated cell sorting (FACS) analysis (reference value: 4 days); format: functional
Plasmodium berghei [19] = test: In vivo antiplasmodial activity against Plasmodium berghei infected mouse model assessed as curation rate at 3 mg/kg, po treated 4 times measured at 96 hrs post infection by fluorescence-activated cell sorting (FACS) analysis; format: functional
[20] = Cmax in mouse infected with Plasmodium berghei at 10 mg/kg, po; format: ADME, organism-based; settings: in vivo; procedure, shortened: as §2
[21] = Cmax in mouse infected with Plasmodium berghei at 30 mg/kg, po; format: ADME, organism-based; settings: in vivo; procedure, shortened: as §2
Plasmodium berghei [22] = test: In vivo antiplasmodial activity against Plasmodium berghei infected mouse model assessed as parasitemia suppression in blood at 30 mg/kg, po treated 4 times measured at 96 hrs post infection by fluorescence-activated cell sorting (FACS) analysis; format: functional
Plasmodium falciparum [23] = test: Antimalarial activity against multidrug-resistant Plasmodium falciparum TM90C2b harboring pfcrt, pfmdr1, pfdhfr, pfdhps and pfcytb-Q0 mutated loci assessed as inhibition of parasite growth incubated for 48 hrs by [3H]hypoxanthine incorporation assay; format: functional, organism-based
Plasmodium berghei [24] = test: In vivo antiplasmodial activity against Plasmodium berghei infected mouse model assessed as mean survival time at 3 mg/kg, po treated 4 times measured at 96 hrs post infection by fluorescence-activated cell sorting (FACS) analysis (reference value: 4 days); format: functional
Plasmodium falciparum [25] = test: Antimalarial activity against chloroquine, sulfadoxine, and pyrimethamine-resistant Plasmodium falciparum Dd2 infected in erythrocyte assessed as reduction in number of viable parasites at 10 times IC50 concentration treated for 72 hrs followed by allowed to recover in drug-free medium for 28 days by HRP2-ELISA analysis; format: functional, organism-based

Cl.N=C(CC(O)c1cc2c(F)cc(F)cc2c2cc(C(F)(F)F)ccc12)Nc1ccc(F)cc1 (configuration not stated)
remaining at 24 h, 25 ng/mL [1]: 76.4%
IC50 (Plasmodium falciparum [2]): 7.5 nM
Activity (Plasmodium falciparum [3]): Active; No Subsequent Parasite Growth Observed
Stability [4]: > 90%
CLint [5]: 1.8 µL/min/mg
IC50 at 24 h [6]: 20000 nM
remaining at 4 h, 25 ng/mL [7]: 89.1%
AUC(0-t) [8]: 40900 ng·h/mL
Activity (Plasmodium berghei [9]): 100%
IC50 (Plasmodium falciparum [10]): 13 nM
Activity [11]: 2.6%
IC50 (Hemozoin): 9400 nM
IC50 at 24 h [12]: 89300 nM
IC50 (Plasmodium knowlesi): 1 nM
Cp(f) [13]: 0.4%
Activity (Plasmodium berghei [14]): 33%
Tmax [15]: 4 h
IC50 (Plasmodium falciparum [16]): 14 nM
Activity (Plasmodium falciparum [17]): Active; Compound Exhibited Fast-Acting Than Dihydroartemisinin
MSD (Plasmodium berghei [18]): 28 days
Activity (Plasmodium berghei [19]): 0%
Cmax [20]: 599 ng/mL
Cmax [21]: 2030 ng/mL
Activity (Plasmodium berghei [22]): 99.8%
IC50 (Plasmodium falciparum [23]): 126 nM
MSD (Plasmodium berghei [24]): 20 days
Activity (Plasmodium falciparum [25]): Active
